Measurements published in ChEMBL document CHEMBL4312018, “Novel benzimidazole phosphonates as potential inhibitors of protein prenylation” (Bioorg Med Chem Lett, 2019).
Calls of active or inactive are those of the source. No cut-off for these calls is given here.

Columns and labels:
[1] = target: T1, Geranylgeranyl transferase type-2 (Rattus norvegicus, UniProt Q08602+Q08603); test: Inhibition of recombinant rat RabGGTase expressed in Escherichia coli using Rab7 as substrate and [3H]geranylgeranyl pyrophosphate after 20 mins by liquid scintillation analysis
T1 sequence (Q08603 whole entry): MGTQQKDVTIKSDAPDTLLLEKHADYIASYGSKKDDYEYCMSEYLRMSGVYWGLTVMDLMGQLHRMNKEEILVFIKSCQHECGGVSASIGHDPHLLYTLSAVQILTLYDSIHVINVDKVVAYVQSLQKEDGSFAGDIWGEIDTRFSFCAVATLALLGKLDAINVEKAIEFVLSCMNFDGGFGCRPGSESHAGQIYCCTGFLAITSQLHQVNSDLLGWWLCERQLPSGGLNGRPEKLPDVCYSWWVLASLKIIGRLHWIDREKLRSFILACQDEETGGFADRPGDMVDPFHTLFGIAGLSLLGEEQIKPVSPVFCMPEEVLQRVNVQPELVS
T1 sequence (Q08602 whole entry): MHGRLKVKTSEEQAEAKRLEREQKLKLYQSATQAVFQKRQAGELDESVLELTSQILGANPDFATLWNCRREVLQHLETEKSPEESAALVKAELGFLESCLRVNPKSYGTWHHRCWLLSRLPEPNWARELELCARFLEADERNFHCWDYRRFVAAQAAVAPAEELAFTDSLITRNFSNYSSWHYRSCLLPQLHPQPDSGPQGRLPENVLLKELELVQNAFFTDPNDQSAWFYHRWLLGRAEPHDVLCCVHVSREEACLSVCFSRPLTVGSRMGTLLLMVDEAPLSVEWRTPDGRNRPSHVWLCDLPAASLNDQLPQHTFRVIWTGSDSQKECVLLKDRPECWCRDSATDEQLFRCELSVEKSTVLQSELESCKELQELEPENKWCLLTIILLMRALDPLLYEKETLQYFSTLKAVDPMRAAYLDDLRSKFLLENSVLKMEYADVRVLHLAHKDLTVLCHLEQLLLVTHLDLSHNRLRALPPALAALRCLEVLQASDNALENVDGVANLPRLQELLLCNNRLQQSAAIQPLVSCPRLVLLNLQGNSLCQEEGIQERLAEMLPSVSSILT

[2] = target: geranylgeranyltransferase type-I (Rattus norvegicus, UniProt P53610+Q04631); test: Inhibition of recombinant rat GGtase-1 expressed in Escherichia coli using dansyl-GCVLL as substrate after 1.5 hrs by spectrofluorimetric analysis
[3] = target: T2, geranylgeranyltransferase type-I (Rattus norvegicus) (UniProt P53610+Q04631); test: Activation of recombinant rat GGtase-1 expressed in Escherichia coli assessed as enzyme activity at 1000 uM using dansyl-GCVLL as substrate after 1.5 hrs by spectrofluorimetric analysis relative to control
[4] = target: Protein farnesyltransferase (Rattus norvegicus, UniProt Q02293+Q04631); test: Inhibition of recombinant rat FTase expressed in Escherichia coli using dansyl-GCVLS as substrate after 1.5 hrs by spectrofluorimetric analysis
[5] = target: T3, Farnesyl pyrophosphate synthase (Homo sapiens, UniProt P14324); test: Inhibition of FDPS (unknown origin) using [14C] IPP and GPP as substrate preincubated for 10 mins followed by substrate addition and measured after 30 min by liquid scintillation counting method
T3 sequence (P14324 whole entry): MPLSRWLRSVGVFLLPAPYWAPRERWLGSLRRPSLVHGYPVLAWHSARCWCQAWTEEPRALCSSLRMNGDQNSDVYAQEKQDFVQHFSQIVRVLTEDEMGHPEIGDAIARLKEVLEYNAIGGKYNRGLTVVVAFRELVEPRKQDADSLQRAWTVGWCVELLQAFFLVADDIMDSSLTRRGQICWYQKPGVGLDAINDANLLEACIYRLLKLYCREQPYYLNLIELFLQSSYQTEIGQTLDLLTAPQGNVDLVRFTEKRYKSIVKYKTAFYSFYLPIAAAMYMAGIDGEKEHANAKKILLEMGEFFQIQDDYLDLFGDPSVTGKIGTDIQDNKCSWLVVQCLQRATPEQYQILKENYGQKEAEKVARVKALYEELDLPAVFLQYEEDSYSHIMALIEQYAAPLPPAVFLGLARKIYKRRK

[6] = target: T4, Geranylgeranyl pyrophosphate synthase (Homo sapiens, UniProt O95749); test: Inhibition of GGDPS (unknown origin) using [14C] IPP and FPP as substrate preincubated for 10 mins followed by substrate addition and measured after 30 min by liquid scintillation counting method
T4 sequence (O95749 whole entry): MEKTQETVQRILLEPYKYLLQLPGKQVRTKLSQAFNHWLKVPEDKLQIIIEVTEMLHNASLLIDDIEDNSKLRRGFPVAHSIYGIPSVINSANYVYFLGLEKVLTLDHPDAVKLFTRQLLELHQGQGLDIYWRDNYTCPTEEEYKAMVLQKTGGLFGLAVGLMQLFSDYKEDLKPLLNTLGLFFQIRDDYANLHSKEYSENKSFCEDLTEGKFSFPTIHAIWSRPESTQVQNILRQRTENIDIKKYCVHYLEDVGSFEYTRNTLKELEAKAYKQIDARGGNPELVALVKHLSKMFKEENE

[7] = organism: Homo sapiens; test: Selectivity ratio of IC50 for GGDPS (unknown origin) to IC50 for FDPS (unknown origin)
[8] = target: T5, Farnesyl pyrophosphate synthase (Homo sapiens) (UniProt P14324); test: Inhibition of FDPS in human RPMI8226 cells assessed as unmodified Rap1a level at =< 1 mM after 48 hrs by immunoblot analysis; assay type: cell-based
T5 sequence (whole entry): T3 sequence (P14324 whole entry)
Summary of the method: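 RPMI-8226 cells were exposed for 48 h. The lowest effective concentration counts only when two read-outs agree. Unmodified Rap1a must be visible on immunoblot of whole-cell lysate, using an antibody that detects only unmodified protein.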

[9] = target: T5, Farnesyl pyrophosphate synthase (Homo sapiens); test: Inhibition of FDPS in human RPMI8226 cells assessed as increase in intracellular lambda chain level at =< 1mM after 48 hrs by ELISA; assay type: cell-based
Summary of the method: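 RPMI-8226 cells were exposed for 48 h, and intracellular lambda light chain was measured by ELISA as percent of untreated control. The lowest effective concentration also requires unmodified Rap1a to be visible on whole-cell-lysate immunoblot with an unmodified-specific antibody. The ELISA rise must be statistically significant.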

[10] = target: T6, Geranylgeranyl transferase type-2 (Homo sapiens) (UniProt P53611+Q92696); test: Inhibition of GGtase-2 in human RPMI8226 cells assessed as increase in intracellular lambda chain at =< 1 mM level after 48 hrs by ELISA; assay type: cell-based
Summary of the method: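 RPMI-8226 cells were incubated 48 h with the compound or medium alone. Intracellular lambda light chain was quantified by ELISA and expressed as percent of untreated control (mean ± SD, n=3). Significance versus control was judged by t-test, p<0.05.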

[11] = target: T6, Geranylgeranyl transferase type-2 (Homo sapiens); test: Inhibition of GGtase-2 in human RPMI8226 cells assessed as decrease in Rab6 level at =< 1 mM after 48 hrs by immunoblot analysis relative to control; assay type: cell-based
Summary of the method: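 After 48 h treatment, RPMI-8226 cells were extracted with Triton X-114 to give a detergent (membrane) fraction, which was immunoblotted for Rab6. Rab6 band density was normalized to calnexin and expressed relative to untreated cells. Blots are representative of three independent studies.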

[12] = target: Protein farnesyltransferase (Homo sapiens) (UniProt P49354+P49356); test: Inhibition of FTase in human RPMI8226 cells assessed as disruption of H-ras farnesylation after 48 hrs by immunoblot analysis; assay type: cell-based
[13] = target: Geranylgeranyl transferase type I (Homo sapiens) (UniProt P49354+P53609); test: Inhibition of GGtase-1 in human RPMI8226 cells assessed as disruption of Rap1a geranylgeranylation after 48 hrs immunoblot analysis; assay type: cell-based
[14] = target: T2, geranylgeranyltransferase type-I (Rattus norvegicus); test: Activation of recombinant rat GGtase-1 expressed in Escherichia coli using dansyl-GCVLL as substrate after 1.5 hrs by spectrofluorimetric analysis

IC50 [1]: 534 µM
IC50 [2]: > 1000 µM
Activity [3]: 560%
IC50 [4]: > 1000 µM
IC50 [5]: 0.69 µM
IC50 [6]: 41 µM
Ratio IC50 [7]: 59
inhibition [8]: inactive
inhibition [9]: inactive
inhibition [10]: inactive
inhibition [11]: inactive
inhibition [12]: inactive
inhibition [13]: inactive
Activity [14]: Dose-dependent effect
SMILES: Cc1cc2ncn(CC(P(=O)(O)O)P(=O)(O)O)c2cc1C
